From ChEMBL document CHEMBL3045525, “Synthesis and fungicidal activity of novel 2,5-disubstituted-1,3,4-oxadiazole derivatives” (2012)

Columns and labels:
Botrytis cinerea [1] = assay: Fungicidal activity against Botryotinia fuckeliana infected in drug-pretreated cucumber two seeded leaves assessed as decrease in disease index at 500 ug/ml (acetone Rvb = 1.53 +/-0.21%); assay type: functional
Outline: (§1)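 Greenhouse cucumber assay. Fungi kept on PDA at 4 °C and cultured at 24 ± 1 °C. Plants at the two-seed-leaf stage had leaves hand-sprayed at 500 μg/mL, then were inoculated and held at 24 ± 1 °C, >80% RH. Efficacy = (CK − PT)/CK × 100, from average disease indices.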

Corynespora cassiicola [2] = assay: Fungicidal activity against Corynespora cassiicola infected in drug-pretreated cucumber two seeded leaves assessed as decrease in disease index at 500 ug/ml (acetone Rvb = 5.23 +/-0.88%); assay type: functional; outline: as §1
Cladosporium cucumerinum [3] = assay: Fungicidal activity against Cladosporium cucumerinum infected drug-pretreated cucumber two seeded leaves assessed as decrease in disease index at 500 ug/ml (acetone Rvb = 3.18 +/-0.75%); assay type: functional; outline: as §1
Rhizoctonia solani [4] = assay: Fungicidal activity against Rhizoctonia solani infected drug-pretreated cucumber two seeded leaves assessed as decrease in disease index at 500 ug/ml (acetone Rvb = 2.22 +/-0.79%); assay type: functional; outline: as §1
Corynespora cassiicola [5] = assay: Fungicidal activity against Corynespora cassiicola infected in drug-pretreated cucumber two seeded leaves assessed as decrease in disease index at 75% WP formulation (acetone Rvb = 5.23 +/-0.88%); assay type: functional; outline: as §1
Cladosporium cucumerinum [6] = assay: Fungicidal activity against Cladosporium cucumerinum infected drug-pretreated cucumber two seeded leaves assessed as decrease in disease index at 40% EC formulation (acetone Rvb = 3.18 +/-0.75%)
Botrytis cinerea [7] = assay: Fungicidal activity against Botryotinia fuckeliana infected in drug-pretreated cucumber two seeded leaves assessed as decrease in disease index at 40% SC formulation (acetone Rvb = 1.53 +/-0.21%); assay type: functional; outline: as §1
Rhizoctonia solani [8] = assay: Fungicidal activity against Rhizoctonia solani infected drug-pretreated cucumber two seeded leaves assessed as decrease in disease index at 3% AS formulation (acetone Rvb = 2.22 +/-0.79%); assay type: functional; outline: as §1

Compound `O=C(N/N=C/c1ccc(Cl)cc1)c1ccc(-c2ccccc2F)o1` has an Efficacy (Botrytis cinerea [1]) of 27%, an Efficacy (Corynespora cassiicola [2]) of -3.05% and an Efficacy (Cladosporium cucumerinum [3]) of 37.3%. For the same compound, the Efficacy (Rhizoctonia solani [4]) was -5.2%.
Work on `O=C(N/N=C/c1ccccc1)c1ccc(-c2ccc(Cl)cc2)o1` yielded an Efficacy (Botrytis cinerea [1]) of 11%, an Efficacy (Corynespora cassiicola [2]) of 50.78% and an Efficacy (Cladosporium cucumerinum [3]) of -8.1%. For the same compound, the Efficacy (Rhizoctonia solani [4]) was 10.2%.
Compound `O=C(N/N=C/c1ccccc1Cl)c1ccc(-c2ccc(F)cc2)o1` has an Efficacy (Botrytis cinerea [1]) of 72%, an Efficacy (Corynespora cassiicola [2]) of 13.87% and an Efficacy (Cladosporium cucumerinum [3]) of -22%. It also gave an Efficacy (Rhizoctonia solani [4]) of 8%.
With `O=[N+]([O-])c1ccccc1-c1ccc(-c2nnc(-c3ccc(Cl)cc3)o2)o1` the Efficacy (Botrytis cinerea [1]) was -30.02%, the Efficacy (Corynespora cassiicola [2]) was 15.17% and the Efficacy (Cladosporium cucumerinum [3]) was 17.2%. For the same compound, the Efficacy (Rhizoctonia solani [4]) was 94.38%.
`COc1ccc(-c2nnc(-c3ccc(-c4ccccc4[N+](=O)[O-])o3)o2)cc1` gave an Efficacy (Botrytis cinerea [1]) of 92.68%, an Efficacy (Corynespora cassiicola [2]) of 48.61% and an Efficacy (Cladosporium cucumerinum [3]) of 15%. The Efficacy (Rhizoctonia solani [4]) was 48.48%.
`CCOc1ccc(-c2nnc(-c3ccc(-c4ccccc4[N+](=O)[O-])o3)o2)cc1` gave an Efficacy (Botrytis cinerea [1]) of 33.75%, an Efficacy (Corynespora cassiicola [2]) of 74.71% and an Efficacy (Cladosporium cucumerinum [3]) of 8.89%. It also gave an Efficacy (Rhizoctonia solani [4]) of 65.58%.
`COc1ccc(-c2nnc(-c3ccc(-c4ccc([N+](=O)[O-])cc4)o3)o2)cc1` showed an Efficacy (Botrytis cinerea [1]) of 47.83%, an Efficacy (Corynespora cassiicola [2]) of 10.59% and an Efficacy (Cladosporium cucumerinum [3]) of 12.35%. For the same compound, the Efficacy (Rhizoctonia solani [4]) was -3.97%.
`CCOc1ccc(-c2nnc(-c3ccc(-c4ccc([N+](=O)[O-])cc4)o3)o2)cc1` was tested, and the Efficacy (Botrytis cinerea [1]) was 77.78%, the Efficacy (Corynespora cassiicola [2]) was 25.49% and the Efficacy (Cladosporium cucumerinum [3]) was 16.48%. The Efficacy (Rhizoctonia solani [4]) was 63.47%.
`Fc1ccc(-c2ccc(-c3nnc(-c4ccccc4Cl)o3)o2)cc1` gave an Efficacy (Botrytis cinerea [1]) of 76.52%, an Efficacy (Corynespora cassiicola [2]) of 27.94% and an Efficacy (Cladosporium cucumerinum [3]) of 7.78%. For the same compound, the Efficacy (Rhizoctonia solani [4]) was 25.54%.
Compound `O=C(N/N=C/c1ccc(Br)cc1)c1ccc(-c2ccccc2Cl)o1` has an Efficacy (Botrytis cinerea [1]) of 91.76%, an Efficacy (Corynespora cassiicola [2]) of 28.79% and an Efficacy (Cladosporium cucumerinum [3]) of 19.75%. For the same compound, the Efficacy (Rhizoctonia solani [4]) was 57.85%.
Compound `CC(=O)N1N=C(c2ccc(-c3ccc(Cl)cc3)o2)OC1c1ccccc1` (stereo not drawn) has an Efficacy (Botrytis cinerea [1]) of 70.71%, an Efficacy (Corynespora cassiicola [2]) of 35.29% and an Efficacy (Cladosporium cucumerinum [3]) of 45.61%. It also gave an Efficacy (Rhizoctonia solani [4]) of 69.09%.
Work on `CC(=O)N1N=C(c2ccc(-c3ccccc3Cl)o2)OC1c1ccc(Br)cc1` (stereo not drawn) yielded an Efficacy (Botrytis cinerea [1]) of 23.23%, an Efficacy (Corynespora cassiicola [2]) of 32.03% and an Efficacy (Cladosporium cucumerinum [3]) of 16.67%. It also gave an Efficacy (Rhizoctonia solani [4]) of 14.3%.
For `CC(=O)N1N=C(c2ccc(-c3ccccc3F)o2)OC1c1ccc(Cl)cc1` (stereo not drawn), the Efficacy (Botrytis cinerea [1]) was 18.89%, the Efficacy (Corynespora cassiicola [2]) was 28.85% and the Efficacy (Cladosporium cucumerinum [3]) was 31.11%. The Efficacy (Rhizoctonia solani [4]) was 66.28%.
Work on `CC(=O)N1N=C(c2ccc(-c3ccc(F)cc3)o2)OC1c1ccccc1Cl` (stereo not drawn) yielded an Efficacy (Botrytis cinerea [1]) of 76.28%, an Efficacy (Corynespora cassiicola [2]) of 28.72% and an Efficacy (Cladosporium cucumerinum [3]) of 40%. For the same compound, the Efficacy (Rhizoctonia solani [4]) was 31.03%.
`CCC(=O)N1N=C(c2ccc(-c3ccccc3Cl)o2)OC1c1ccc(Br)cc1` (stereo not drawn) was tested, and the Efficacy (Botrytis cinerea [1]) was 13.91%, the Efficacy (Corynespora cassiicola [2]) was 41.18% and the Efficacy (Cladosporium cucumerinum [3]) was 23.98%. For the same compound, the Efficacy (Rhizoctonia solani [4]) was 63.87%.
`CCC(=O)N1N=C(c2ccc(-c3ccc(F)cc3)o2)OC1c1ccccc1Cl` (stereo not drawn) showed an Efficacy (Botrytis cinerea [1]) of -24.9%, an Efficacy (Corynespora cassiicola [2]) of 46.75% and an Efficacy (Cladosporium cucumerinum [3]) of 31.48%. For the same compound, the Efficacy (Rhizoctonia solani [4]) was 52.33%.
`O=C(NNC(=O)c1ccc(-c2ccccc2Cl)o1)c1ccc(Br)cc1` gave an Efficacy (Botrytis cinerea [1]) of 24.64%, an Efficacy (Corynespora cassiicola [2]) of 8.24% and an Efficacy (Cladosporium cucumerinum [3]) of 14.2%. It also gave an Efficacy (Rhizoctonia solani [4]) of 49.42%.
Work on `Cc1ccc(C(=O)NNC(=O)c2ccc(-c3ccc(Cl)cc3)o2)cc1` yielded an Efficacy (Botrytis cinerea [1]) of 4.35%, an Efficacy (Corynespora cassiicola [2]) of 50.87% and an Efficacy (Cladosporium cucumerinum [3]) of 29.8%. For the same compound, the Efficacy (Rhizoctonia solani [4]) was 19.8%.
In the case of `O=C(NNC(=O)c1ccc(-c2ccccc2[N+](=O)[O-])o1)c1ccc(Cl)cc1`, the Efficacy (Botrytis cinerea [1]) is reported as 79.58%, the Efficacy (Corynespora cassiicola [2]) is reported as 66.09% and the Efficacy (Cladosporium cucumerinum [3]) is reported as 14.44%. It also gave an Efficacy (Rhizoctonia solani [4]) of 95.56%.
In the case of `COc1ccc(C(=O)NNC(=O)c2ccc(-c3ccccc3[N+](=O)[O-])o2)cc1`, the Efficacy (Botrytis cinerea [1]) is reported as 35.5%, the Efficacy (Corynespora cassiicola [2]) is reported as 28.35% and the Efficacy (Cladosporium cucumerinum [3]) is reported as 2.61%. For the same compound, the Efficacy (Rhizoctonia solani [4]) was 56.45%.
In the case of `CCOc1ccc(C(=O)NNC(=O)c2ccc(-c3ccccc3[N+](=O)[O-])o2)cc1`, the Efficacy (Botrytis cinerea [1]) is reported as -43.27%, the Efficacy (Corynespora cassiicola [2]) is reported as 18.82% and the Efficacy (Cladosporium cucumerinum [3]) is reported as 10%. The Efficacy (Rhizoctonia solani [4]) was 78.93%.
Work on `COc1ccc(C(=O)NNC(=O)c2ccc(-c3ccc([N+](=O)[O-])cc3)o2)cc1` yielded an Efficacy (Botrytis cinerea [1]) of 29.9%, an Efficacy (Corynespora cassiicola [2]) of 36.36% and an Efficacy (Cladosporium cucumerinum [3]) of 57.89%. For the same compound, the Efficacy (Rhizoctonia solani [4]) was 24.45%.
In the case of `CCOc1ccc(C(=O)NNC(=O)c2ccc(-c3ccc([N+](=O)[O-])cc3)o2)cc1`, the Efficacy (Botrytis cinerea [1]) is reported as 79.13%, the Efficacy (Corynespora cassiicola [2]) is reported as 38.24% and the Efficacy (Cladosporium cucumerinum [3]) is reported as 28.35%. The Efficacy (Rhizoctonia solani [4]) was 71.9%.
`O=C(NNC(=O)c1ccccc1Cl)c1ccc(-c2ccc(F)cc2)o1` was tested, and the Efficacy (Botrytis cinerea [1]) was 89.57%, the Efficacy (Corynespora cassiicola [2]) was 34.26% and the Efficacy (Cladosporium cucumerinum [3]) was 30.32%. For the same compound, the Efficacy (Rhizoctonia solani [4]) was 69.35%.
For `Clc1ccccc1-c1ccc(-c2nnc(-c3ccc(Br)cc3)o2)o1`, the Efficacy (Botrytis cinerea [1]) was -2.61%, the Efficacy (Corynespora cassiicola [2]) was 90.59% and the Efficacy (Cladosporium cucumerinum [3]) was 17.9%. For the same compound, the Efficacy (Rhizoctonia solani [4]) was -1.16%.
`Cc1ccc(-c2nnc(-c3ccc(-c4ccc(Cl)cc4)o3)o2)cc1` was tested, and the Efficacy (Botrytis cinerea [1]) was 42.38%, the Efficacy (Corynespora cassiicola [2]) was 28.24% and the Efficacy (Cladosporium cucumerinum [3]) was 5.85%. For the same compound, the Efficacy (Rhizoctonia solani [4]) was 24.13%.
`N#Cc1c(Cl)c(Cl)c(Cl)c(C#N)c1Cl` [CHLOROTHALONIL] was tested, and the Efficacy (Corynespora cassiicola [5]) was 93.53%.
`C[Si](Cn1cncn1)(c1ccc(F)cc1)c1ccc(F)cc1` [FLUSILAZOLE] was tested, and the Efficacy (Cladosporium cucumerinum [6]) was 95.56%.
`Cc1cc(C)nc(Nc2ccccc2)n1` [PYRIMETHANIL] was tested, and the Efficacy (Botrytis cinerea [7]) was 69.57%.
In the case of `OCC1=C[C@H](N[C@H]2C[C@H](CO)[C@@H](O[C@@H]3O[C@H](CO)[C@@H](O)[C@H](O)[C@H]3O)[C@H](O)[C@H]2O)[C@H](O)[C@@H](O)[C@@H]1O` [VALIDAMYCIN], the Efficacy (Rhizoctonia solani [8]) is reported as 93.68%.
